Each structure is given as a SMILES string. Calls of active or inactive are those of the source.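 Rule for the calls: active = toxic dose over ten times the dose restoring drug killing, with toxic dose under 15 µM; inactive = the rest.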

This experiment has as its system Jurkat/DNR viability with daunorubicin, trypan blue, 7 d. The experiment in a line: chemoreversal in ABCB1 cells, dose response, ABC transporter inhibitor project, paired ABCG2 counter-screen, SAR hit validation (AID 488973). The conditions noted are these: for CC50: measured here: toxicity without chemotherapeutic (TD50). The essentials:
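assay system = ABCB1-expressing drug-resistant Jurkat/DNR cells | input = 100,000 cells per mL | probe or stimulus = fixed daunorubicin | dosing = test compound dose series from 0.1 to 100 µM | schedule = 7-day exposure of cells to test compound | signal = trypan blue cell counts | evaluation = chemo-reversal 50% concentration (CR50) set against 50% toxic dose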
For orientation: Counterscreens check selectivity or assay interference.

For `COc1ccccc1-c1cc2nc(-c3ccccc3)cc(N3CCN(C(=O)c4ccoc4)CC3)n2n1`, the EC50 (commonly the concentration that produces a half-maximal response) is 0.45 µM (inactive) and the half-maximal cytotoxic concentration (CC50) – broadly, the concentration giving 50% cytotoxicity – was found to be 4.37 µM.

For the compound `O=C(c1ccoc1)N1CCN(c2cc(-c3ccccc3)nc3cc(-c4ccncc4)nn23)CC1`, the EC50 was 1.52 µM (inactive) and the CC50 was 9.52 µM.

Take `Cc1cc(N2CCN(C(=O)c3ccco3)CC2)n2nc(C)c(-c3ccccc3)c2n1`: the EC50 was 3.58 µM (inactive) and the CC50 was found to be 3.31 µM.

Consider `Cc1cc(N2CCN(C(=O)c3ccco3)CC2)n2nc(-c3ccccc3)nc2n1`, for which the EC50 was 4.92 µM (inactive) and the CC50 is 11.8 µM.

Turning to `Cc1nc2cc(-c3cccc(Cl)c3)nn2c(N2CCN(C(=O)c3ccsc3)CC2)c1C`, the EC50 is 1.13 µM (inactive) and the CC50 turned out to be 10.1 µM.

With `O=C(c1ccco1)N1CCN(c2cc(-c3ccccc3)nc3cc(-c4cccc(F)c4)nn23)CC1`, the EC50 is 0.58 µM (inactive) and the CC50 was found to be 2.16 µM.

For `O=C(c1cccnc1)N1CCN(c2cc(-c3ccccc3)nc3cc(-c4cccc(Cl)c4)nn23)CC1`, the EC50 was 0.17 µM (inactive) and the CC50 is 4.72 µM.

Regarding `O=C(c1ccoc1)N1CCN(c2cc(-c3ccncc3)nc3cc(-c4cccc(Cl)c4)nn23)CC1`, the EC50 was 0.6 µM (inactive) and the CC50 worked out at 13.5 µM.

As for `Cc1ccc(-c2cc3nc(-c4ccccc4)cc(N4CCN(C(=O)c5ccoc5)CC4)n3n2)cc1`, the EC50 is 0.29 µM (inactive) and the half-maximal cytotoxic concentration (CC50) is 5.77 µM.

For the compound `COc1cccc(-c2cc3nc(C)c(C)c(N4CCN(C(=O)c5ccoc5)CC4)n3n2)c1`, the EC50 is 0.82 µM and the cytotoxic concentration (CC50) was above 100 µM.

For `Cc1nc2cc(-c3cccc(Cl)c3)nn2c(N2CCN(C(=O)c3ccoc3)CC2)c1C`, the EC50 was 0.51 µM (inactive) and the CC50 was 5.33 µM.

In the case of `Cc1nc2cc(-c3cccc(Cl)c3)nn2c(N2CCN(C(=O)c3ccco3)CC2)c1C`, the EC50 is 1.58 µM and the CC50 is above 100 µM.

For `O=C(Cc1ccccc1)N1CCN(c2cc(-c3ccccc3)nc3cc(-c4cccc(Cl)c4)nn23)CC1`, the EC50 is 0.51 µM and the CC50 worked out at 17.8 µM.

With `O=C(c1ccco1)N1CCN(c2c3c(nc4cc(-c5cccc(F)c5)nn24)CCCC3)CC1`, the EC50 was 2.94 µM (inactive) and the CC50 came out at 5.32 µM.

`COc1ccc(-c2cc3nc(-c4ccccc4)cc(N4CCN(C(=O)c5ccoc5)CC4)n3n2)cc1`: the EC50 was 0.23 µM (inactive) and the CC50 was determined as 5.54 µM.

As for `COc1cc(OC)cc(-c2cc3nc(C)c(C)c(N4CCN(C(=O)c5ccoc5)CC4)n3n2)c1`, the EC50 was 0.1 µM (inactive) and the CC50 worked out at 9.52 µM.

In the case of `Cc1nc2cc(-c3ccc4c(c3)OCO4)nn2c(N2CCN(C(=O)c3ccoc3)CC2)c1C`, the EC50 was 0.13 µM and the CC50 is above 100 µM.

Consider `COc1cccc(-c2cc(N3CCN(C(=O)c4ccoc4)CC3)n3nc(-c4cccc(OC)c4)cc3n2)c1`, for which the EC50 was 0.03 µM (inactive) and the CC50 turned out to be 7.93 µM.

`Cc1nc2ncnn2c(N2CCN(C(=O)c3ccco3)CC2)c1Cc1ccccc1`: the EC50 is 12.3 µM (inactive) and the CC50 is above 100 µM.

With `O=C(c1ccoc1)N1CCN(c2cc(-c3ccco3)nc3cc(-c4cccc(Cl)c4)nn23)CC1`, the EC50 was 0.53 µM (inactive) and the CC50 was found to be 8.53 µM.

Turning to `COc1ccc(-c2cc3nc(-c4ccccc4)cc(N4CCN(C(=O)c5ccsc5)CC4)n3n2)cc1`, the EC50 was 0.14 µM (inactive) and the CC50 was 4.9 µM.

Regarding `O=C(c1ccoc1)N1CCN(c2cc(-c3ccco3)nc3cc(-c4ccccc4)nn23)CC1`, the EC50 is 0.55 µM (inactive) and the CC50 came to 5.52 µM.

With `O=C(c1ccoc1)N1CCN(c2cc(-c3cccnc3)nc3cc(-c4cccc(Cl)c4)nn23)CC1`, the EC50 was 0.2 µM (inactive) and the CC50 amounted to 5.33 µM.

On to `O=C(c1ccncc1)N1CCN(c2cc(-c3ccccc3)nc3cc(-c4cccc(Cl)c4)nn23)CC1`, for which the EC50 was 0.25 µM (inactive) and the CC50 was determined as 10.9 µM.

Turning to `O=C(C1CCCO1)N1CCN(c2c3c(nc4cc(-c5cccc(F)c5)nn24)CCCC3)CC1` (centres undefined), the EC50 was 3.58 µM (inactive) and the CC50 worked out at 12.3 µM.

Regarding `COc1cccc(C(=O)N2CCN(c3cc(-c4ccccc4)nc4cc(-c5cccc(Cl)c5)nn34)CC2)c1`, the EC50 was 0.35 µM and the CC50 is above 100 µM.

Regarding `COc1ccc(-c2cc3nc(C)c(C)c(N4CCN(C(C)=O)CC4)n3n2)cc1`, the EC50 is 6 µM and the cytotoxic concentration (CC50) was found to be 105 µM.

With `Cc1nc2cc(-c3ccc(F)cc3)nn2c(N2CCN(C(=O)c3ccco3)CC2)c1C`, the EC50 was 1.82 µM (inactive) and the CC50 amounted to 5.33 µM.

In the case of `COc1cccc(-c2cc3nc(C)c(C)c(N4CCN(Cc5ccco5)CC4)n3n2)c1`, the EC50 is 0.02 µM and the CC50 was above 100 µM.

For the compound `COc1ccc(-c2[nH]nc3nc(N4CCN(C(=O)c5ccoc5)CC4)cc(C(F)(F)F)c23)cc1`, the EC50 was 0.33 µM (inactive) and the CC50 worked out at 0.455 µM.

As to `COc1cccc(-c2cc3nc(-c4ccco4)cc(N4CCN(C(=O)c5ccoc5)CC4)n3n2)c1`, the EC50 was 0.47 µM (inactive) and the CC50 amounted to 5.52 µM.

`COc1ccc(-c2cc3nc(C)c(C)c(N4CCN(C(=O)c5ccco5)CC4)n3n2)cc1`: the EC50 was 0.53 µM and the CC50 is above 100 µM.

As to `CC(=O)N1CCN(c2c(C)c(C)nc3cc(-c4cccc(F)c4)nn23)CC1`, the EC50 was 19.8 µM (inactive) and the CC50 is above 100 µM.

On to `Cc1cc(N2CCN(C(=O)c3ccco3)CC2)n2nc(-c3ccc(F)cc3)cc2n1`, for which the EC50 is 5.33 µM (inactive) and the CC50 was 4.2 µM.

Consider `O=C(c1ccco1)N1CCN(c2cc(Cc3ccccc3)nc3cc(-c4cccc(Cl)c4)nn23)CC1`, for which the EC50 was 1.41 µM (inactive) and the CC50 came out at 8.47 µM.

In the case of `O=C(c1ccco1)N1CCN(c2cc(-c3ccccc3)nc3cc(-c4cccc(Cl)c4)nn23)CC1`, the EC50 is 0.7 µM (inactive) and the CC50 was 3.18 µM.

As to `COc1ccc(-c2cc3nc(-c4ccccc4)cc(N4CCN(C(=O)c5ccccc5)CC4)n3n2)cc1`, the EC50 is 0.19 µM and the CC50 was 16.9 µM.

The values are drawn from PubChem BioAssay AID488973 (NMMLSC, 2010).
